From ChEMBL document CHEMBL4334424, “The winding road of the uvaretin class of natural products: from total synthesis to bioactive agent discovery” (Medchemcomm, 2019)
pIC50: −log10 of the molar value. Activity calls are given as the source filed them. The calls are words filed in the database; no cut-off is given here.

Key:
MIA PaCa-2 [1] = test: Cytotoxicity against human MIAPaCa2 cells assessed as reduction in cell viability incubated for 72 hrs by alamar blue assay; format: functional, cell-based; settings: MIA PaCa-2, 72 h
Procedure, shortened: (§1)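 Adherent cells were seeded at 1500 cells/well in 384-well plates and allowed 2–3 h to attach. Compounds in DMSO, diluted in media over 31.6 nM–200 μM, were tested in triplicate for 72 h continuous exposure at 37 °C, 5% CO2. Alamar Blue was added for the final 3 h and fluorescence read (ex 560/em 590 nm). IC50 was fitted from ≥3 independent experiments.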

U-937 = test: Cytotoxicity against human U937 cells assessed as reduction in cell viability incubated for 72 hrs by alamar blue assay; format: functional, cell-based; settings: U-937, 72 h
Procedure, shortened: (§2)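 Suspension cells (2200/well, 384-well) were added directly onto compound in media with no attachment period. Compounds spanned 31.6 nM–200 μM in triplicate, with 72 h exposure at 37 °C, 5% CO2. Alamar Blue was added for the last 3 h and fluorescence read (ex 560/em 590 nm). IC50 came from ≥3 independent experiments.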

HeLa = test: Cytotoxicity against human HeLa cells assessed as reduction in cell viability incubated for 72 hrs by alamar blue assay; format: functional, cell-based; procedure, shortened: as §1
REH = test: Cytotoxicity against human REH cells assessed as reduction in cell viability incubated for 72 hrs by alamar blue assay; format: functional, cell-based; procedure, shortened: as §2
A549 = test: Cytotoxicity against human A549 cells assessed as reduction in cell viability incubated for 72 hrs by alamar blue assay; format: functional, cell-based; settings: A549, 72 h; procedure, shortened: as §1
HCT-116 [2] = test: Cytotoxicity against human HCT116 cells assessed as reduction in cell viability incubated for 72 hrs by alamar blue assay; format: functional, cell-based; settings: HCT-116, 72 h; procedure, shortened: as §1
MIA PaCa-2 [3] = test: Cytotoxicity against human MIAPaCa2 cells assessed as combinational index at 2.5 uM incubated for 72 hrs in presence of 50 uM 6TP by alamar blue assay; format: functional
Procedure, shortened: (§3)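 Combination assay in 96-well plates with 100 μL final volume and 1% DMSO. Two test-compound concentrations were crossed with five 6TP concentrations, then cells were added (4000/well adherent, 7000/well suspension). Plates ran 72 h at 37 °C, 5% CO2, with Alamar Blue viability read-out and ≥3 independent experiments. Combination index was calculated by the Chou–Talalay method.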

MIA PaCa-2 [4] = test: Cytotoxicity against human MIAPaCa2 cells assessed as combinational index at 2.5 uM incubated for 72 hrs in presence of 25 uM 6TP by alamar blue assay; format: functional; procedure, shortened: as §3
MIA PaCa-2 [5] = test: Cytotoxicity against human MIAPaCa2 cells assessed as combinational index at 2.5 uM incubated for 72 hrs in presence of 100 uM 6TP by alamar blue assay; format: functional; procedure, shortened: as §3
MIA PaCa-2 [6] = test: Cytotoxicity against human MIAPaCa2 cells assessed as combinational index at 5 uM incubated for 72 hrs in presence of 200 uM 6TP by alamar blue assay; format: functional; procedure, shortened: as §3
MIA PaCa-2 [7] = test: Cytotoxicity against human MIAPaCa2 cells assessed as cell viability at 2.5 uM incubated for 72 hrs by alamar blue assay (reference value: 0 %); format: functional; settings: MIA PaCa-2, 72 h, read-out: Activity; procedure, shortened: as §3
MIA PaCa-2 [8] = test: Cytotoxicity against human MIAPaCa2 cells assessed as cell viability at 2.5 uM incubated for 72 hrs in presence of 25 uM 6TP by alamar blue assay (reference value: 6.4 %); format: functional; procedure, shortened: as §3
MIA PaCa-2 [9] = test: Cytotoxicity against human MIAPaCa2 cells assessed as cell viability at 2.5 uM incubated for 72 hrs in presence of 100 uM 6TP by alamar blue assay (reference value: 30.7 %); format: functional; procedure, shortened: as §3
MIA PaCa-2 [10] = test: Cytotoxicity against human MIAPaCa2 cells assessed as combinational index at 5 uM incubated for 72 hrs in presence of 25 uM 6TP by alamar blue assay; format: functional; procedure, shortened: as §3
MIA PaCa-2 [11] = test: Cytotoxicity against human MIAPaCa2 cells assessed as cell viability at 5 uM incubated for 72 hrs in presence of 25 uM 6TP by alamar blue assay (reference value: 6.4 %); format: functional; procedure, shortened: as §3
MIA PaCa-2 [12] = test: Cytotoxicity against human MIAPaCa2 cells assessed as combinational index at 5 uM incubated for 72 hrs in presence of 50 uM 6TP by alamar blue assay; format: functional; procedure, shortened: as §3
MIA PaCa-2 [13] = test: Cytotoxicity against human MIAPaCa2 cells assessed as combinational index at 2.5 uM incubated for 72 hrs in presence of 200 uM 6TP by alamar blue assay; format: functional; procedure, shortened: as §3
MIA PaCa-2 [14] = test: Cytotoxicity against human MIAPaCa2 cells assessed as cell viability at 5 uM incubated for 72 hrs in presence of 100 uM 6TP by alamar blue assay (reference value: 30.7 %); format: functional; procedure, shortened: as §3
MIA PaCa-2 [15] = test: Cytotoxicity against human MIAPaCa2 cells assessed as cell viability at 5 uM incubated for 72 hrs by alamar blue assay (reference value: 0 %); format: functional; settings: MIA PaCa-2, 72 h, read-out: Activity; procedure, shortened: as §3
MIA PaCa-2 [16] = test: Cytotoxicity against human MIAPaCa2 cells assessed as cell viability at 2.5 uM incubated for 72 hrs in presence of 10 uM 6TP by alamar blue assay (reference value: 6.9 %); format: functional; procedure, shortened: as §3
MIA PaCa-2 [17] = test: Cytotoxicity against human MIAPaCa2 cells assessed as cell viability at 2.5 uM incubated for 72 hrs in presence of 50 uM 6TP by alamar blue assay (reference value: 13.8 %); format: functional; procedure, shortened: as §3
MIA PaCa-2 [18] = test: Cytotoxicity against human MIAPaCa2 cells assessed as combinational index at 5 uM incubated for 72 hrs in presence of 100 uM 6TP by alamar blue assay; format: functional; procedure, shortened: as §3
MIA PaCa-2 [19] = test: Cytotoxicity against human MIAPaCa2 cells assessed as cell viability at 5 uM incubated for 72 hrs in presence of 10 uM 6TP by alamar blue assay (reference value: 6.9 %); format: functional; procedure, shortened: as §3
MIA PaCa-2 [20] = test: Cytotoxicity against human MIAPaCa2 cells assessed as cell viability at 5 uM incubated for 72 hrs in presence of 50 uM 6TP by alamar blue assay (reference value: 13.8 %); format: functional; procedure, shortened: as §3
HCT-116 [21] = test: Cytotoxicity against human HCT116 cells assessed as reduction in cell viability incubated for 72 hrs in presence of 6TP by alamar blue assay; format: functional, cell-based; procedure, shortened: as §3
HCT-116 [22] = test: Cytotoxicity against human HCT116 cells assessed as reduction in cell viability incubated for 72 hrs in presence of etoposide by alamar blue assay; format: functional, cell-based
Procedure, shortened: (§4)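 Same combination format as the 6TP study, with the cytotoxic partner (doxorubicin, etoposide or paclitaxel) combined with test compound. Cells were at 4000/well (adherent) in 100 μL, 1% DMSO, for 72 h at 37 °C, 5% CO2, with Alamar Blue viability read-out. Combination index was derived by the Chou–Talalay protocol and reported as a median.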

HCT-116 [23] = test: Cytotoxicity against human HCT116 cells assessed as reduction in cell viability incubated for 72 hrs in presence of doxorubicin by alamar blue assay; format: functional, cell-based; procedure, shortened: as §4

Structure (SMILES)	pIC50 (MIA PaCa-2 [1])	pIC50 (U-937)	pIC50 (HeLa)	pIC50 (REH)	pIC50 (A549)	pIC50 (HCT-116 [2])	further results
COCOc1cc(OC)cc(OC)c1C(C)=O	< 4.70	4.88	4.85	< 4.70	4.77	< 4.70	–
COCOc1cc(OCOC)c(C(=O)/C=C/c2ccccc2)c(OCOC)c1	4.93	5.09	4.94	< 4.70	5.08	< 4.70	CI (MIA PaCa-2 [3]): 0.56; CI (MIA PaCa-2 [4]): 0.24; CI (MIA PaCa-2 [5]): 0.96; CI (MIA PaCa-2 [6]): 2.09; viability at 2.5 µM (MIA PaCa-2 [7]): 21.1%; Activity (MIA PaCa-2 [8]): 15%; Activity (MIA PaCa-2 [9]): 17.6%; CI (MIA PaCa-2 [10]): 0.47; Activity (MIA PaCa-2 [11]): 17.3%; CI (MIA PaCa-2 [12]): 0.57; CI (MIA PaCa-2 [13]): 1.79; Activity (MIA PaCa-2 [14]): 19.3%; viability at 5 µM (MIA PaCa-2 [15]): 20%; Activity (MIA PaCa-2 [16]): 14.2%; Activity (MIA PaCa-2 [17]): 16.9%; CI (MIA PaCa-2 [18]): 1.01; Activity (MIA PaCa-2 [19]): 18.4%; Activity (MIA PaCa-2 [20]): 17%
COCOc1cc(O)c(C(C)=O)c(OCOC)c1	< 4.70	5.13	4.91	< 4.70	< 4.70	< 4.70	–
COc1cc(OC)c(C(=O)/C=C/c2ccccc2)c(O)c1Cc1ccccc1O	< 4.70	5.17	5.51	5.01	5.24	< 4.70	–
C=CCOc1ccccc1Cc1c(OC)cc(OC)c(C(=O)/C=C/c2ccccc2)c1OC	5.03	5.12	5.24	4.90	5.07	< 4.70	–
COCOc1cc(OC)cc(OC)c1C(=O)/C=C/c1ccccc1	5.25	5.60	5.32	4.71	5.46	< 4.70	–
COc1cc(O)c(C(=O)/C=C/c2ccccc2)c(OC)c1 [FLAVOKAWAIN B]	4.74	< 4.70	< 4.70	< 4.70	4.71	< 4.70	–
COc1cc(O)c(Cc2ccccc2O)c(O)c1C(=O)CCc1ccccc1 [UVARETIN]	5.70	5.44	5.43	4.95	5.66	< 4.70	Activity (HCT-116 [21]): inactive; Activity (HCT-116 [22]): inactive; Activity (HCT-116 [23]): inactive
COCOc1cc(O)c(C(=O)/C=C/c2ccccc2)c(OCOC)c1	5.11	< 4.70	4.78	< 4.70	< 4.70	< 4.70	CI (MIA PaCa-2 [3]): 2.04; CI (MIA PaCa-2 [4]): 1.21; CI (MIA PaCa-2 [5]): 2.18; CI (MIA PaCa-2 [6]): 1.43; viability at 2.5 µM (MIA PaCa-2 [7]): 6.1%; Activity (MIA PaCa-2 [8]): 7.2%; Activity (MIA PaCa-2 [9]): 15.2%; CI (MIA PaCa-2 [10]): 1.13; Activity (MIA PaCa-2 [11]): 8.2%; CI (MIA PaCa-2 [12]): 1.87; CI (MIA PaCa-2 [13]): 2.16; Activity (MIA PaCa-2 [14]): 19.9%; viability at 5 µM (MIA PaCa-2 [15]): 7.2%; Activity (MIA PaCa-2 [16]): 7%; Activity (MIA PaCa-2 [17]): 9.7%; CI (MIA PaCa-2 [18]): 1.42; Activity (MIA PaCa-2 [19]): 8.1%; Activity (MIA PaCa-2 [20]): 13%
CC(=O)c1c(O)cc(O)cc1O [2,4,6-TRIHYDROXYACETOPHENONE]	< 4.70	< 4.70	< 4.70	< 4.70	< 4.70	< 4.70	–
COc1cc(OC)c(C(=O)/C=C/c2ccccc2)c(OC)c1	< 4.70	5.17	5.28	< 4.70	5.37	< 4.70	–
COc1cc(OC)c(C(C)=O)c(OC)c1	4.84	5.14	5.42	< 4.70	5.01	< 4.70	–
COCOc1cc(OCOC)c(C(C)=O)c(OCOC)c1	5.21	4.93	< 4.70	< 4.70	< 4.70	< 4.70	–
COc1cc(O)c(Cc2ccccc2O)c(O)c1C(=O)/C=C/c1ccccc1	5.29	5.64	5.34	< 4.70	5.37	4.71	Activity (HCT-116 [21]): inactive; Activity (HCT-116 [22]): inactive; Activity (HCT-116 [23]): inactive
COc1cc(O)c(C(C)=O)c(OC)c1 [XANTHOXYLIN]	< 4.70	< 4.70	4.73	< 4.70	< 4.70	< 4.70	–
